Hits are enriched below; roughly 4.1% of the tested compounds scored in any of these assays.
MrgX1 antag: antagonists of human MrgX1 receptor, primary screen, HEK293 cells, Fluo-4 calcium flux | Mas-related G-protein coupled receptor member X1 (Homo sapiens), Q96LB2 | 310,000 tested, 1.3% active | B-score at 10 µM | BAM8-22 antagonism; hits give low values | AID 588676, 2011;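 active means calcium-response B-score plate-corrected more than 3 library SD below zero, starting fluorescence within 5 deviations, no agonist response on first addition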;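 further: peak minus trough fluorescence over baseline after final BAM8-22 challenge near maximal dose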
MrgX1 PAM: positive allosteric modulators of MrgX1, primary screen, HEK293 cells, Fluo-4 calcium flux; 310,000 tested, 0.63% active; Mas-related G-protein coupled receptor member X1 (Homo sapiens), Q96LB2; FDSS; hits give high values; B-score at 10 µM;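 active means plate-corrected calcium response at least 3 library SD above typical, normal starting fluorescence, not activating the receptor alone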;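 further: compound read alongside a low EC10 to EC30 dose of BAM8-22 agonist; peak minus trough fluorescence over baseline measured at the second addition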
RGS4 pot: RGS4 potentiators or activators, primary screen, cell-based, HEK293 M3R inducible RGS4, calcium flux | carbachol calcium flux Fluo4; hits give low values | B-score at 10 µM | 310,000 tested, 0.92% active | AID 463111, 2010;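 active means B-score of the integrated calcium signal more than 4 SD below the library mean, with starting fluorescence not abnormally high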;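 further: negative B-score means reduced calcium response which marks RGS4 activation or potentiation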
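test system = HEK293 cells with stable M3R and inducible RGS4 | schedule = recording 10 s baseline at 1 Hz, 100 s post-agonist | technique = Fluo4-AM (2 µM) calcium-flux fluorescence, kinetic read | measure = Agonist-evoked peak-minus-minimum fluorescence over baseline, integrated ratio, B score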
MrgX1 ag: agonists of human MrgX1 receptor, primary screen, HEK293 cells, Fluo-4 calcium flux; Mas-related G-protein coupled receptor member X1 (Homo sapiens), Q96LB2; Fluo-4 calcium fluorescence, agonist mode; hits give high values; B-score at 10 µM; 310,000 tested, 0.44% active; AID 588627, 2011;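 active means calcium response B-score plate-corrected fluorescence ratio at least 3 library SD, with starting fluorescence B-score inside 5 SD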
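Assay system: MrgX1-expressing HEK293 cells / Amount: fifteen thousand cells per well / Doses: test compound in the initial addition of three / Timing: cells plated overnight, dye loaded 0.5 h 37 °C, 0.5 h room temperature / Technique: kinetic calcium dye fluorescence, Fluo-4 NW / Control set: positive and negative controls per plate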
Kir21 block: inhibitors of mouse Kir2.1 inward-rectifier potassium channel; Inward rectifier potassium channel 2 (Mus musculus), P35561; HEK293-Kir2.1, FluxOR thallium flux fluorescence; hits give low values; B-score at 10 µM; 310,000 tested, 0.85% active; AID 1672, 2009;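 active means fluorescence ratio B-score at or below minus 3 SD of library scores, with starting-brightness B-score within 2 SD, cut at about -4.2 in these data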;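 further: channel flux triggered by added potassium and thallium sulfate stimulus; B-score of peak minus minimum fluorescence over baseline after thallium stimulus; more negative B-score means stronger Kir2.1 block with less thallium influx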
Target sequence (P35561 whole entry, looked up): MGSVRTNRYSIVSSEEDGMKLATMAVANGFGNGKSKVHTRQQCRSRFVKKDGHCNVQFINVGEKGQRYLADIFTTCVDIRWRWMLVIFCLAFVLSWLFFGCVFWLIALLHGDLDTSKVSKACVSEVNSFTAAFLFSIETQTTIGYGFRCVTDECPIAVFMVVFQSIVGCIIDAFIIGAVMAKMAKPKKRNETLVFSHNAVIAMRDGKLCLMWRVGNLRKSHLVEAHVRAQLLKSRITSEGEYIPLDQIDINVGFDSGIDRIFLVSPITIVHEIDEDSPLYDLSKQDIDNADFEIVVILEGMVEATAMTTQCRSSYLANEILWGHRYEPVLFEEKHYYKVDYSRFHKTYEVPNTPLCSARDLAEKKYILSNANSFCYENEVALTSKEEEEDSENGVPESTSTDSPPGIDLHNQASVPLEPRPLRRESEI
RGS4 inh: RGS4 inhibitors, primary screen, cell-based, HEK293 M3R inducible RGS4, calcium flux. Fluo-4 calcium flux; hits give high values; triggered by carbachol at its EC20. B-score at 10 µM. 310,000 tested, 0.45% active. AID 463165, 2010;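 active means B-score, a plate-corrected calcium signal, over three deviations above library mean, with baseline fluorescence within five deviations of library mean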;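 further: RGS4 expression induced by doxycycline in cells with stable M3 receptor; B-score is computed from the integrated fluorescence ratio over baseline after carbachol; higher B-score means a larger calcium signal and so more RGS4 inhibition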
RGS4 inh valid: enhanced carbachol calcium response, M3R/RGS4 cells, RGS4 inhibitor project, cell-based, validation screen, HEK293 M3R/RGS4, calcium flux | shares compounds with RGS4 inh | carbachol calcium Fluo-4 fluorescence; carbachol added at its EC20; 0 = buffer wells, 100 = carbachol control | calcium response, % at 10 µM | 1,700 tested, 65% active | AID 492999, 2010;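 active means duplicate-averaged calcium response above the buffer-only control mean plus 5 SD of those controls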;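 further: integrated fluorescence ratio F max minus min over baseline F0; higher response in RGS4-induced cells means RGS4 inhibition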
M3R Ca ctr: carbachol calcium response in non-induced M3R cells, confirmation, counter-screen for RGS4 inhibitor project, cell-based, HEK293 M3R. shares compounds with RGS4 inh. carbachol calcium Fluo-4; submaximal (EC20) carbachol stimulus; buffer wells 0%, carbachol control wells 100%. activity (percent), % at 10 µM. 1,900 tested, 20% active; call rule not given here;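 further: RGS4 induction absent so cells express M3R without RGS4; higher means more calcium signal and flags a non-specific hit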
RGS4 inh ctr2: second RGS4 inhibitor counter-screen in uninduced cells lacking carbachol; 1,900 tested, 22% active; calcium response (agonist-mode artifact), % at 10 µM; shares compounds with RGS4 inh; AID 493001; HEK293 M3R/RGS4 non-induced, Fluo-4 calcium, no carbachol; normalised: buffer wells 0%, carbachol wells 100%;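 active means duplicate-averaged calcium rise in uninduced cells above buffer wells' mean plus 5 SD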
Of the large screens only hits and unclear results are named; the others gave an inactive call (follow-up assays come after a bar, where shown).

COc1ccc(N2CCN(c3nc4ccccc4n3CC(=O)c3ccccc3)CC2)cc1	none
CCOC(=O)c1sc(N2C(=O)C(O)=C(C(=O)c3ccco3)C2c2ccco2)nc1C (stereo unspecified)	none
COc1cc(/C=C2\C(=O)ON=C2c2ccc(Cl)cc2)ccc1O	MrgX1 ag 26.6, Kir21 block -4.75 | M3R Ca ctr inactive | RGS4 inh ctr2 56.5%
O=C(C1CN(S(=O)(=O)c2ccccc2)CCN1S(=O)(=O)c1ccccc1)N1CCCCCC1 (stereo unspecified)	none
O=C(NNc1nc(=O)c2cccnc2s1)c1ccccc1O	RGS4 inh 5.2 | RGS4 inh valid 18% | M3R Ca ctr inactive | RGS4 inh ctr2 inactive
CCOC(=O)c1cnc2ccc(OC)cc2c1NCc1ccccc1	none
COc1ccc(S(=O)(=O)N2CCCCCC2)cc1NC(=O)c1c2c(nc3ccccc13)CCN(Cc1ccccc1)C2	none
CC(=O)NC(CC(=O)OCC(=O)c1c(N)n(CC(C)C)c(=O)n(C)c1=O)c1ccccc1 (stereo unspecified)	none
COc1ccccc1NC(=S)N(Cc1ccccc1)Cc1cccnc1	none
Cc1cc(N2CCCC(C(=O)Nc3ccc4c(c3)CCC4)C2)n2ncnc2n1 (stereo unspecified)	none
C=CCNC(=O)c1ccc(-c2nc(-c3ccc(Cl)cc3Cl)cs2)cc1	none
O=S(=O)(Nc1nccs1)c1ccc(NS(=O)(=O)c2cccs2)cc1	none
Cc1cc(C(=O)Nc2sc(C)c(C)c2C#N)c(C)o1	RGS4 inh 7.5 | RGS4 inh valid 12% | M3R Ca ctr inactive | RGS4 inh ctr2 10%
CC(C)(CC(=O)O)CC(=O)N1CCN(c2cc(C(F)(F)F)nc3ccccc23)CC1	RGS4 inh 5.01 | RGS4 inh valid inactive | M3R Ca ctr inactive | RGS4 inh ctr2 inactive
Cc1cc(C(=O)Nc2ccc3c(c2)OCO3)cs1	none
Cc1ccccc1CN1C2=NCCN2c2ccccc21	none
CCOC(=O)c1c(-c2ccc(C)o2)csc1NC(=S)NC(=O)N(C)C	RGS4 inh 20.5 | RGS4 inh valid inactive | M3R Ca ctr inactive | RGS4 inh ctr2 inactive
c1ccc(Nc2nc(N3CCCCC3)nc(N3CCNCC3)n2)cc1	none | RGS4 inh valid inactive | M3R Ca ctr inactive | RGS4 inh ctr2 15.5%
O=C1c2ccccc2C(=O)N1Nc1ccccc1	none
O=C(CCC(=O)NNC(=O)COc1ccccc1)NCc1ccccc1	none
O=C(CSCC(=O)N1CCCCC1)Nc1nc(-c2ccc(Cl)s2)cs1	RGS4 inh 9.34 | RGS4 inh valid inactive | M3R Ca ctr inactive | RGS4 inh ctr2 inactive

Assay outcomes as filed in PubChem BioAssay.
